# Laboratory results: ChEMBL document CHEMBL1126849, “Synthesis of A-ring fluorinated derivatives of (17 alpha,20E/Z)-[125I]iodovinylestradiols: effect on receptor binding and receptor-mediated target tissue uptake” (J Med Chem, 1993)
# Target: T1, Estrogen receptor (Mus musculus) (UniProt O08537+P19785)
# Assay: Relative binding affinity (RBA) for murine cytoplasmic estrogen receptor at 25 degree C for 2 hr
# Type: protein assay
# Summary of the method: (§1)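 Murine uterine cytoplasmic extract incubated 2 h at 4 °C or at 25 °C with 20 nM [3H]estradiol and competitors at 2 nM–20 μM. RBA is taken as 100 × the ratio of competitor to unlabeled estradiol concentration needed for 50% competition of specific [3H]estradiol binding.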
# T1 sequence (O08537 whole entry, looked up): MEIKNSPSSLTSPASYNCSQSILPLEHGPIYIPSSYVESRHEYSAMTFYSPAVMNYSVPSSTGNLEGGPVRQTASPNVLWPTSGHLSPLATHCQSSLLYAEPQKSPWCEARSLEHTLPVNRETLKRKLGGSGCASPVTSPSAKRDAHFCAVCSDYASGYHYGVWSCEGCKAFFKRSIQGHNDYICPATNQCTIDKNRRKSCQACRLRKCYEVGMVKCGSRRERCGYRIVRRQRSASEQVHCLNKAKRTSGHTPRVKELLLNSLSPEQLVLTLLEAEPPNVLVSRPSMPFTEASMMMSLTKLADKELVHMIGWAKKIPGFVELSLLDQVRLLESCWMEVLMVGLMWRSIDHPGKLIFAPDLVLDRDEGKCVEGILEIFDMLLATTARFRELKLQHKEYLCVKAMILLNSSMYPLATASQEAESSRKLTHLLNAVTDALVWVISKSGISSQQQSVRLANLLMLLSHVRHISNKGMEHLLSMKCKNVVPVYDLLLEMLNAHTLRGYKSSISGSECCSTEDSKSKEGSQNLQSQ
# T1 sequence (P19785 whole entry, looked up): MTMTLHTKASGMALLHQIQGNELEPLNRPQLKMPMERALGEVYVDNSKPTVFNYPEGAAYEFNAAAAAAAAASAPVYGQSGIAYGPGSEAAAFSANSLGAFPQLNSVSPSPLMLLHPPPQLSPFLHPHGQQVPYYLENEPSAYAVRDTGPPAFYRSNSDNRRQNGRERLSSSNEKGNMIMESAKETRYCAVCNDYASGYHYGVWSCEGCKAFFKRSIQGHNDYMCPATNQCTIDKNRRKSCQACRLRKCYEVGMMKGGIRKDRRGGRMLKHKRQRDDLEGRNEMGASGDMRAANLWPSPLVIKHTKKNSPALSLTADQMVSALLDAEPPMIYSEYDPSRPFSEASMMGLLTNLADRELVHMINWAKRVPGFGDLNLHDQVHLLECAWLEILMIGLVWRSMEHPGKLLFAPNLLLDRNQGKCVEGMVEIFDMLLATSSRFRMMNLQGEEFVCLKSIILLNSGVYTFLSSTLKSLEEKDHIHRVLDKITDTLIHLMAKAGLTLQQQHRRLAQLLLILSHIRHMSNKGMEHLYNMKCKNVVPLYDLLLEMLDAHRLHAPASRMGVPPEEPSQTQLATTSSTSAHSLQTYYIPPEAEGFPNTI
row,RBA,SMILES
1,166,C#C[C@]1(O)CC[C@H]2[C@@H]3CCc4c(ccc(O)c4F)[C@H]3CC[C@@]21C

# Target: T1, Estrogen receptor (Mus musculus)
# Assay: Relative binding affinity (RBA) against murine cytoplasmic estrogen receptor incubated at 0-4 degree Celsius for 18 hours
# Type: protein assay
# Summary of the method: (§2)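 Competitive binding on murine uterine cytoplasmic extract with 20 nM [3H]estradiol and competitor steroids at 2 nM–20 μM, incubated 18 h at 0–4 °C. RBA = 100 × ratio of […] concentration giving 50% competition for specific binding. Mean of three experiments with SD.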
row,RBA,SMILES
1,43.2,C[C@@H]1Cc2cc(O)ccc2[C@H]2CC[C@@]3(C)[C@@H](CC[C@@]3(O)/C=C/I)[C@H]12
2,16.7,C=C[C@]1(O)CC[C@H]2[C@@H]3CCc4c(ccc(O)c4F)[C@H]3[C@@H](OC)C[C@@]21C
3,33.3,C=C[C@]1(O)CC[C@H]2[C@@H]3[C@H](C)Cc4cc(O)c(F)cc4[C@H]3CC[C@@]21C
4,15.3,C=C[C@]1(O)CC[C@H]2[C@@H]3CCc4cc(O)ccc4[C@H]3[C@@H](OC)C[C@@]21C
5,73.1,C=C[C@]1(O)CC[C@H]2[C@@H]3[C@H](C)Cc4cc(O)ccc4[C@H]3CC[C@@]21C
6,15.9,C=C[C@]1(O)CC[C@H]2[C@@H]3CCc4cc(O)c(F)cc4[C@H]3[C@@H](OC)C[C@@]21C
7,27.7,CO[C@H]1C[C@@]2(C)[C@@H](CC[C@@]2(O)/C=C/I)[C@@H]2CCc3cc(O)ccc3[C@H]21
8,62.4,C=C[C@]1(O)CC[C@H]2[C@@H]3[C@H](C)Cc4c(ccc(O)c4F)[C@H]3CC[C@@]21C
9,46.7,C[C@]12CC[C@@H]3c4ccc(O)cc4CC[C@H]3[C@@H]1CC[C@@]2(O)/C=C\I
10,119,C=C[C@]1(O)CC[C@H]2[C@@H]3CCc4c(ccc(O)c4F)[C@H]3CC[C@@]21C
11,39.7,C[C@]12CC[C@@H]3c4ccc(O)cc4CC[C@H]3[C@@H]1CC[C@@]2(O)/C=C/I
12,32,CO[C@H]1C[C@@]2(C)[C@@H](CC[C@@]2(O)/C=C\I)[C@@H]2CCc3cc(O)ccc3[C@H]21
13,64.3,C=C[C@]1(O)CC[C@H]2[C@@H]3CCc4cc(O)c(F)cc4[C@H]3CC[C@@]21C
14,44.9,C[C@@H]1Cc2cc(O)ccc2[C@H]2CC[C@@]3(C)[C@@H](CC[C@@]3(O)/C=C\I)[C@H]12

# Target: T1, Estrogen receptor (Mus musculus)
# Assay: Relative binding affinity (RBA) for murine cytoplasmic estrogen receptor at 4C for 18 hr
# Type: protein assay
# Summary of the method: as §2
row,RBA,SMILES
1,119,C#C[C@]1(O)CC[C@H]2[C@@H]3CCc4c(ccc(O)c4F)[C@H]3CC[C@@]21C

# Target: T1, Estrogen receptor (Mus musculus)
# Assay: Relative binding affinity (RBA) for murine cytoplasmic estrogen receptor at 4C for 2 hr
# Type: protein assay
# Summary of the method: as §1
row,RBA,SMILES
1,80,C#C[C@]1(O)CC[C@H]2[C@@H]3CCc4c(ccc(O)c4F)[C@H]3CC[C@@]21C
